Measurements from ChEMBL document CHEMBL1121879, “In vitro activity of 2-alkyl-3-hydroxy-1,4-naphthoquinones against Theileria parva” (1981).
Values after ≈ are worked out from the molar mass of the structure shown.

system: Theileria parva; experiment: In vitro concentration required to reduce the proportion of schizont infected cells in the culture to 50% of that of untreated control in the 48 hr incubation period; format: functional; conditions: read-out: ED50 (the source's name)
Summary of the method: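 T. parva-infected cell cultures were exposed to fourfold serial dilutions of each drug for 48 h, and the proportion of schizont-infected cells was compared with untreated controls. ED50 was expressed in mg/L, with at least two tests per compound.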

EC50 [µg/mL]	Structure (SMILES)
> 10	O=C1C(=O)c2ccccc2C(O)=C1NC(=O)C1CCCCC1
0.01 (≈ 0.0242 µM)	CCCCCCCCCCCCCCCCCC1=C(O)C(=O)c2ccccc2C1=O
0.06 (≈ 0.192 µM)	O=C1C(=O)c2ccccc2C(O)=C1CCCCC1CCCCC1
0.08 (≈ 0.281 µM)	O=C1C(=O)c2ccccc2C(O)=C1CCC1CCCCC1
> 10	NC1=C(CC2CCCCC2)C(=O)c2ccccc2C1=O
> 10	O=C1C(Cl)=C(CC2CCCCC2)C(=O)c2ccccc21
0.06 (≈ 0.224 µM)	O=C1C(=O)c2ccccc2C(O)=C1C1CC2CCC1C2 (centres undefined)
0.03 (≈ 0.111 µM)	O=C1C(=O)c2ccccc2C(O)=C1CC1CCCCC1
0.006 (≈ 0.0162 µM)	CCCCCCCCCCCCCCC1=C(O)C(=O)c2ccccc2C1=O
0.05 (≈ 0.146 µM)	CCCCCCCCCCCCC1=C(O)C(=O)c2ccccc2C1=O
1 (≈ 3.2 µM)	CC(=O)OC1=C(CC2CCCCC2)C(=O)c2ccccc2C1=O
10 (≈ 46.7 µM)	O=C1C(=O)c2ccccc2C(O)=C1C1CC1
6.5 (≈ 22.5 µM)	O=C1C(=O)c2ccccc2C(O)=C1SC1CCCCC1
1.5 (≈ 5.9 µM)	O=C1C(O)=C(C2C=CCCC2)C(=O)c2ccccc21 (centres undefined)
> 10	O=C1C(=O)c2ccccc2C(O)=C1CSC1CCCCC1
0.007 (≈ 0.0246 µM)	O=C1C(=O)c2ccccc2C(O)=C1C1CCCCCCC1
0.006 (≈ 0.0168 µM)	CCCCCCCCCCCCCC1=C(O)C(=O)c2ccccc2C1=O
10 (≈ 20.6 µM)	O=C1C(O)=C(CCCCCCCCCCC2=C(O)C(=O)c3ccccc3C2=O)C(=O)c2ccccc21
> 10	O=C1C(=O)c2ccccc2C(O)=C1c1ccccc1
0.06 (≈ 0.201 µM)	O=C1C(=O)c2ccccc2C(O)=C1CCCC1CCCCC1

EC50 [µg/mL]	Structure (SMILES)
0.01 (≈ 0.0251 µM)	CCCCCCCCCCCCCCCCC1=C(O)C(=O)c2ccccc2C1=O
0.05 (≈ 0.141 µM)	O=C1C(=O)c2ccccc2C(O)=C1CCCCCCCC1CCCCC1
> 10	COc1ccc2c(c1)C(=O)C(C1CCCCCC1)=C(O)C2=O
0.01 (≈ 0.026 µM)	CCCCCCCCCCCCCCCC1=C(O)C(=O)c2ccccc2C1=O
0.09 (≈ 0.264 µM)	O=C1C(=O)c2ccccc2C(O)=C1C1CCCCCCCCCCC1
> 10	O=C1C(O)=C(CCCCCC2=C(O)C(=O)c3ccccc3C2=O)C(=O)c2ccccc21
> 10	O=C1C(O)=C(NCC2CCCCC2)C(=O)c2ccccc21
0.006 (≈ 0.0177 µM)	O=C1C(O)=C(C2CCC(C3CCCCC3)CC2)C(=O)c2ccccc21 (centres undefined)
1 (≈ 2.18 µM)	O=C1C(O)=C(CCCCCCCCC2=C(O)C(=O)c3ccccc3C2=O)C(=O)c2ccccc21
6.8 (≈ 26.3 µM)	O=C1C(=O)c2ccccc2C(O)=C1C1CCCOC1 (centres undefined)
10 (≈ 43.8 µM)	O=C1C(=O)c2ccccc2C(O)=C1C1CCC1
3.7 (≈ 15.3 µM)	O=C1C(=O)c2ccccc2C(O)=C1C1CCCC1
0.03 (≈ 0.0919 µM)	O=C1C(=O)c2ccccc2C(O)=C1CCCCCC1CCCCC1
0.01 (≈ 0.037 µM)	O=C1C(=O)c2ccccc2C(O)=C1C1CCCCCC1
0.13 (≈ 0.433 µM)	CCCCCCCCCC1=C(O)C(=O)c2ccccc2C1=O
> 10	O=C1C(O)=C(CCCCCCC2=C(O)C(=O)c3ccccc3C2=O)C(=O)c2ccccc21
1 (≈ 4.09 µM)	CCCCCC1=C(O)C(=O)c2ccccc2C1=O
0.06 (≈ 0.163 µM)	O=C1C(O)=C(CCCCCCCCC2CCCCC2)C(=O)c2ccccc21 [MENOCTONE]
0.006 (≈ 0.0234 µM)	O=C1C(O)=C(C2CCCCC2)C(=O)c2ccccc21 [PARVAQUONE]
